Reference: paper PMC9359741 (Clinical Cancer Research, 2022)
Several values for one entry are separate records, joined by “and”; a condition that tells them apart may be missing. Identical values can stand only once. Like-named read-outs stand apart in the source and are kept apart here.

How the values were obtained:
[1] = tested on: patients with selected advanced solid tumors; type: in vivo, human
Method in brief: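 Adults (≥18 y) with histologically or cytologically confirmed selected advanced solid tumours. Oral test compound started at 200 mg QD, with planned escalation to 400 mg QD, plus anti-PD-1 antibody 2 mg/kg IV every 3 weeks. DLT incidence defined the MTD (DLT criteria in supplement). AEs and lab abnormalities were graded by CTCAE v4.03 in all patients given ≥1 dose and summarized descriptively.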

[2] = Phase 2 plasma pharmacokinetics of ARRY-382 and metabolites; type: in vivo, human; details: for RAUC (accumulation ratio), geometric mean (geometric %CV) / Ctrough, geometric mean (geometric %CV) / RCmax (accumulation ratio), geometric mean (geometric %CV): Cycle 2 day 1, 300 mg; for AUC(0-t) / AUC / Cmax / Tmax: human, plasma, oral, 300 mg; for AUC(0-t): AUClast; for AUC(0-t) / AUC / Cmax: geometric mean (geometric %CV); for AUC: AUCtau; for Tmax: median (range)
Method in brief: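 Blood was collected for plasma test compound and its N-oxide, N-desmethyl and sulfate metabolites. Trough samples were taken ≤120 min before the oral dose on cycle 1 day 15 and day 1 of cycles 3–6. Doses were 200–400 mg QD in Phase 1b and 300 mg QD in Phase 2. Non-compartmental parameters were estimated per patient in the PK set, reported as geometric mean (geometric %CV) and Tmax as median (range).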

[3] = Phase 1b, ARRY-382 200 mg, N = 6
[4] = Phase 1b, ARRY-382 300 mg, N = 6
[5] = Phase 1b, ARRY-382 400 mg, N = 7
[6] = Cycle 1 day 1, PD-1/PD-L1 IR, n = 18
[7] = Cycle 2 day 1, PD-1/PD-L1 IR, n = 6

Cc1cccc(Cn2nc(C3CC3)c3c(NC(=O)c4cnc5cc(OCCN6CCN(C)CC6)ccn45)cccc32)n1 [ARRY-382]
Patients with DLTs ([1]; 300-mg cohort: Grade 3 acute pancreatitis): 1/6 | Patients with DLTs ([1]; 400-mg cohort: Grade 2 increased CPK, Grade 3 increased ALT, AST and bilirubin): 2/7 | MTD (and RP2D) of ARRY-382 in combination with pembrolizumab ([1]; Phase 1b): 300 mg QD | Patients with a Grade 4 AE ([1]; Phase 1b): 6 (31.6%) n (%) | Patients with a grade 3 AE ([1]; Phase 1b): 9 (47.4%) n (%) | Patients with ≥1 TEAE ([1]; Phase 1b): 94.7% | Permanently discontinued due to AEs ([1]; Phase 1b): 2 (10.5%) n (%) | Deaths ([1]; Phase 1b, 12 due to disease progression, 3 for reasons unknown): Fifteen | ARRY-382-related grade ≥3 AEs ([1]; Phase 1b, 200-mg cohort): 50.0% | Discontinued due to AEs (primary reason) ([1]; Phase 1b, 200-mg cohort, one patient): 16.7% | ARRY-382-related grade ≥3 AEs ([1]; Phase 1b, 300-mg cohort): 100.0% | ARRY-382-related SAE (Grade 3 ALT and AST increased) ([1]; Phase 1b, 300-mg cohort, one patient): 16.7% | ARRY-382-related grade ≥3 AEs ([1]; Phase 1b, 400-mg cohort): 42.9% | ARRY-382-related AEs: ALT increased [1, 3]: 2 (33.3) n (%) | ARRY-382-related AEs: AST increased [1, 3]: 1 (16.7) n (%) | ARRY-382-related AEs: All AEs [1, 3]: 5 (83.3%) n (%) and 5 (83.3) n (%) | ARRY-382-related AEs: Amylase increased [1, 3]: 1 (16.7) n (%) | ARRY-382-related AEs: Blood CPK increased [1, 3]: 2 (33.3) n (%) | ARRY-382-related AEs: Blood alkaline phosphatase increased [1, 3]: 1 (16.7) n (%) | ARRY-382-related AEs: Chills [1, 3]: 1 (16.7) n (%) | ARRY-382-related AEs: Fatigue [1, 3]: 2 (33.3) n (%) | ARRY-382-related AEs: Lipase increased [1, 3]: 1 (16.7) n (%) | ARRY-382-related AEs: Nausea [1, 3]: 0 (0.0) n (%) | ARRY-382-related AEs: Pruritus [1, 3]: 2 (33.3) n (%) | ARRY-382-related AEs: Pyrexia [1, 3]: 1 (16.7) n (%) | ARRY-382-related AEs: Rash maculo-papular [1, 3]: 1 (16.7) n (%) | ARRY-382-related AEs: Thrombocytopenia [1, 3]: 0 (0.0) n (%) | ARRY-382-related AEs: ALT increased [1, 4]: 3 (50.0) n (%) | ARRY-382-related AEs: AST increased [1, 4]: 5 (83.3) n (%) | ARRY-382-related AEs: All AEs [1, 4]: 6 (100.0%) n (%) and 6 (100.0) n (%) | ARRY-382-related AEs: Amylase increased [1, 4]: 3 (50.0) n (%) | ARRY-382-related AEs: Blood CPK increased [1, 4]: 3 (50.0) n (%) | ARRY-382-related AEs: Blood alkaline phosphatase increased [1, 4]: 2 (33.3) n (%) | ARRY-382-related AEs: Chills [1, 4]: 0 (0.0) n (%) | ARRY-382-related AEs: Fatigue [1, 4]: 2 (33.3) n (%) | ARRY-382-related AEs: Lipase increased [1, 4]: 4 (66.7) n (%) | ARRY-382-related AEs: Nausea [1, 4]: 1 (16.7) n (%) | ARRY-382-related AEs: Pruritus [1, 4]: 2 (33.3) n (%) | ARRY-382-related AEs: Pyrexia [1, 4]: 0 (0.0) n (%) | ARRY-382-related AEs: Rash maculo-papular [1, 4]: 2 (33.3) n (%) | ARRY-382-related AEs: Thrombocytopenia [1, 4]: 1 (16.7) n (%) | ARRY-382-related AEs: ALT increased [1, 5]: 2 (28.6) n (%) | ARRY-382-related AEs: AST increased [1, 5]: 2 (28.6) n (%) | ARRY-382-related AEs: All AEs [1, 5]: 5 (71.4%) n (%) and 5 (71.4) n (%) | ARRY-382-related AEs: Amylase increased [1, 5]: 1 (14.3) n (%) | ARRY-382-related AEs: Blood CPK increased [1, 5]: 2 (28.6) n (%) | ARRY-382-related AEs: Blood alkaline phosphatase increased [1, 5]: 2 (28.6) n (%) | ARRY-382-related AEs: Chills [1, 5]: 1 (14.3) n (%) | ARRY-382-related AEs: Fatigue [1, 5]: 0 (0.0) n (%) | ARRY-382-related AEs: Lipase increased [1, 5]: 1 (14.3) n (%) | ARRY-382-related AEs: Nausea [1, 5]: 2 (28.6) n (%) | ARRY-382-related AEs: Pruritus [1, 5]: 0 (0.0) n (%) | ARRY-382-related AEs: Pyrexia [1, 5]: 1 (14.3) n (%) | ARRY-382-related AEs: Rash maculo-papular [1, 5]: 1 (14.3) n (%) | ARRY-382-related AEs: Thrombocytopenia [1, 5]: 1 (14.3) n (%) | ARRY-382-related AEs: ALT increased ([1]; Phase 1b, Total, N = 19): 7 (36.8) n (%) | ARRY-382-related AEs: AST increased ([1]; Phase 1b, Total, N = 19): 8 (42.1) n (%) | ARRY-382-related AEs: All AEs ([1]; Phase 1b, Total, N = 19): 16 (84.2%) n (%) and 16 (84.2) n (%) | ARRY-382-related AEs: Amylase increased ([1]; Phase 1b, Total, N = 19): 5 (26.3) n (%) | ARRY-382-related AEs: Blood CPK increased ([1]; Phase 1b, Total, N = 19): 7 (36.8) n (%) | ARRY-382-related AEs: Blood alkaline phosphatase increased ([1]; Phase 1b, Total, N = 19): 5 (26.3) n (%) | ARRY-382-related AEs: Chills ([1]; Phase 1b, Total, N = 19): 2 (10.5) n (%) | ARRY-382-related AEs: Fatigue ([1]; Phase 1b, Total, N = 19): 4 (21.1) n (%) | ARRY-382-related AEs: Lipase increased ([1]; Phase 1b, Total, N = 19): 6 (31.6) n (%) | ARRY-382-related AEs: Nausea ([1]; Phase 1b, Total, N = 19): 3 (15.8) n (%) | ARRY-382-related AEs: Pruritus ([1]; Phase 1b, Total, N = 19): 4 (21.1) n (%) | ARRY-382-related AEs: Pyrexia ([1]; Phase 1b, Total, N = 19): 2 (10.5) n (%) | ARRY-382-related AEs: Rash maculo-papular ([1]; Phase 1b, Total, N = 19): 4 (21.1) n (%) | ARRY-382-related AEs: Thrombocytopenia ([1]; Phase 1b, Total, N = 19): 2 (10.5) n (%) | ARRY-382-related increased ALT ([1]; Phase 1b, all patients): 36.8% | ARRY-382-related increased AST ([1]; Phase 1b, all patients): 42.1% | ARRY-382-related increased CPK ([1]; Phase 1b, all patients): 36.8% | Patients reporting DLTs ([1]; Phase 1b, overall): 3/19 | Periorbital edema ([1]; Phase 1b, overall): 5.3% | RAUC (accumulation ratio), geometric mean (geometric %CV) ([2]; Overall): 2.49 (35.6) | Ctrough, geometric mean (geometric %CV) ([2]; Overall, n = 15): 796 (86.9) ng/mL | RCmax (accumulation ratio), geometric mean (geometric %CV) ([2]; Overall, n = 15): 2.06 (41.9) | RAUC (accumulation ratio), geometric mean (geometric %CV) ([2]; PD-1/PD-L1 IR, n = 3): 2.67 (36.2) | Ctrough, geometric mean (geometric %CV) ([2]; PD-1/PD-L1 IR, n = 6): 878 (70.1) ng/mL | RCmax (accumulation ratio), geometric mean (geometric %CV) ([2]; PD-1/PD-L1 IR, n = 6): 2.52 (39.9) | RAUC (accumulation ratio), geometric mean (geometric %CV) ([2]; PDA, n = 3): 3.41 (23.6) | Ctrough, geometric mean (geometric %CV) ([2]; PDA, n = 4): 1,480 (17.5) ng/mL | RCmax (accumulation ratio), geometric mean (geometric %CV) ([2]; PDA, n = 4): 2.07 (53.6) | RAUC (accumulation ratio), geometric mean (geometric %CV) ([2]; prOVCA, n = 4): 1.87 (16.7) | Ctrough, geometric mean (geometric %CV) ([2]; prOVCA, n = 5): 438 (86.5) ng/mL | RCmax (accumulation ratio), geometric mean (geometric %CV) ([2]; prOVCA, n = 5): 1.62 (24.7) | AUC(0-t) ([2]; Cycle 1 day 1, Overall, n = 55): 6310 ng·h/mL | AUC(0-t) [2, 6]: 6320 ng·h/mL | AUC(0-t) ([2]; Cycle 1 day 1, PDA, n = 26): 6350 ng·h/mL | AUC(0-t) ([2]; Cycle 1 day 1, prOVCA, n = 11): 6210 ng·h/mL | AUC(0-t) ([2]; Cycle 2 day 1, Overall, n = 15): 28500 ng·h/mL | AUC(0-t) [2, 7]: 26600 ng·h/mL | AUC(0-t) ([2]; Cycle 2 day 1, PDA, n = 4): 47100 ng·h/mL | AUC(0-t) ([2]; Cycle 2 day 1, prOVCA, n = 5): 20700 ng·h/mL | AUC ([2]; Cycle 2 day 1, Overall, n = 15): 30600 ng·h/mL | AUC [2, 7]: 32100 ng·h/mL | AUC ([2]; Cycle 2 day 1, PDA, n = 4): 47100 ng·h/mL | AUC ([2]; Cycle 2 day 1, prOVCA, n = 5): 20700 ng·h/mL | Cmax ([2]; Cycle 1 day 1, Overall, n = 55): 1270 ng/mL | Cmax [2, 6]: 1240 ng/mL | Cmax ([2]; Cycle 1 day 1, PDA, n = 26): 1290 ng/mL | Cmax ([2]; Cycle 1 day 1, prOVCA, n = 11): 1260 ng/mL | Cmax ([2]; Cycle 2 day 1, Overall, n = 15): 2080 ng/mL | Cmax [2, 7]: 2130 ng/mL | Cmax ([2]; Cycle 2 day 1, PDA, n = 4): 2820 ng/mL | Cmax ([2]; Cycle 2 day 1, prOVCA, n = 5): 1580 ng/mL | Tmax [2, 6]: 1.97 h | Tmax ([2]; Cycle 1 day 1, prOVCA, n = 11): 2 h | Tmax [2, 7]: 2 h | Tmax ([2]; Cycle 2 day 1, PDA, n = 4): 3.03 h
